According to article PMC8245385 (Clinical Drug Investigation, 2021):
Read-outs that look alike come from different tables or passages of the source.

How the values were obtained:
[1] = Plasma pharmacokinetics in the doravirine/islatravir drug interaction study; assay type: in vivo, human
How it was run: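 Healthy adults were randomized and blinded. They took oral doravirine 100 mg or placebo QD for 5 days, then islatravir 2.25 mg QD for 14 days, then both for 5 days, with no washout and ≥10 h fasting before dosing on PK days. K2EDTA plasma went to validated LC-MS/MS (islatravir LLOQ 0.10 ng/mL). AUC0–24h used linear-up/log-down; GMRs came from a ln-scale mixed-effects model.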

[2] = Safety and tolerability; assay type: in vivo, human; conditions: doravirine 100 mg QD, islatravir 2.25 mg QD, alone or in combination; participants without HIV
How it was run: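 Safety was assessed throughout the study by adverse-event monitoring, physical examinations, vital signs, electrocardiography and laboratory safety tests. Investigators graded clinical adverse events as mild, moderate or severe in intensity. The analysis set was all participants given at least one dose of active study drug or placebo. Dosing was oral with water at the same time each day.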

[3] = cited from earlier work
[4] = cited from earlier work; remark: listed apart in the source
[5] = tested on: CYP enzymes; conditions: cited from earlier work
[6] = cited from earlier work; remark: listed apart in the source
[7] = single oral doses, participants without HIV

SMILES: Cn1c(Cn2ccc(C(F)(F)F)c(Oc3cc(Cl)cc(C#N)c3)c2=O)n[nH]c1=O [Doravirine]
- Doravirine C24h, GMR (90% CI), (doravirine + islatravir)/doravirine ([1]; doravirine 100 mg QD with vs without islatravir 2.25 mg QD): 1.12 (0.95–1.32)
- AUC(0-t) ([1]; human, plasma, oral, 100 mg): 34 µM·h
- Cmax ([1]; human, plasma, oral, 100 mg): 2440 nM
- Tmax ([1]; human, plasma, oral, 100 mg): 2.5 h
- concentration at 24 h ([1]; human, plasma, oral, 100 mg): 773 nM
- Tolerability [2]: generally well tolerated
- Apparent terminal half-life ([3]; 6–1200 mg orally): 12 to 21 h
- Time to attainment of steady state ([3]; QD dosing, 200 mg orally): approximately 5 days
- Range of median Tmax previously reported [3]: 1 to 4 h
- Reduction of doravirine exposure on coadministration with rifabutin ([3]; moderate CYP3A4 inducer): 50%
- Reduction of doravirine exposure on coadministration with rifampin ([3]; strong CYP3A4 inducer): 88%
- Tolerability ([4]; doses of up to 1,200 mg in clinical studies): generally well tolerated
- Inhibition or induction of CYP enzymes ([5]; in vitro): not an inhibitor or inducer of CYP enzymes

SMILES: C#C[C@]1(COP(=O)(O)OP(=O)(O)OP(=O)(O)O)O[C@@H](n2cnc3c(N)nc(F)nc32)C[C@@H]1O [islatravir-TP]
- Time at which peak intracellular islatravir-TP concentrations were attained ([6]; after islatravir administration): 6 to 24 h
- Apparent terminal half-life of islatravir-TP ([6]; dosed daily to steady state): exceeded 7 days
- Time to steady state of intracellular islatravir-TP ([6]; oral QD dosing of islatravir): ≤ 28 days
- Intracellular half-life of islatravir-TP ([6]; single oral doses of islatravir): 118 to 171 h

SMILES: C#C[C@]1(CO)O[C@@H](n2cnc3c(N)nc(F)nc32)C[C@@H]1O [Islatravir, 4'-Ethynyl-2-fluoro-2'-deoxyadenosine]
- AUC(0-t) ([1]; human, plasma, oral, 2.25 mg): 0.254 µM·h
- Cmax ([1]; human, plasma, oral, 2.25 mg): 63.5 nM
- Tmax ([1]; human, plasma, oral, 2.25 mg): 0.52 h
- Tolerability [2]: generally well tolerated
- Time to steady-state plasma concentrations ([6]; oral QD dosing): ~14 days
- Half-life of islatravir [6, 7]: 49 to 61 h
- Time at which peak plasma concentrations were attained [6, 7]: ~ 0.5 h
- Tolerability ([4]; treatment-naive people living with HIV-1, oral doses 0.5–30 mg): generally well tolerated
- Metabolism by CYP enzymes [5]: not metabolized by CYP enzymes
